This is a sample that favours compounds with a hit; in the whole collection about 3.1% have one here.
GSIS activator: GLuc luminescence reporter in INS-1E cells, primary screen for activators of glucose-dependent secretion of insulin. INS-1E GLuc reporter insulin secretion, 2-3 h. 0.61% of 370,000 active. activation, % at 16.6 µM;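 active means lowest replicate activation of at least 40%, so every replicate reaches that level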;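 further: 0% = median of neutral control wells and 100% = median of IBMX positive control wells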
HIV Env fusion: inhibitors of HIV-1 Env-driven cell-cell fusion, primary screen, HeLa-JRFL effector, CEM21 target cells, luciferase | AID 651610, 2012 | 1.1% of 360,000 active | inhibition, % at 12.3 µM;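 active means mean replicate inhibition score of at least 50 and every replicate individually at or above 50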;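 further: 0% = plate neutral controls and 100% = maraviroc near 300 nM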
Cneo AK release: Cryptococcus neoformans cell lysis inducers, primary screen, AK release luminescence, single concentration | C. neoformans lysis, adenylate kinase release luminescence, 4 h; normalised: neutral wells 0, clomiphene wells 100 | lysis activity, % at 15 µM | 0.2% of 360,000 active;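 active means mean lysis activity across replicates of at least 80%, whatever share of replicates individually reach that level; inactive means mean lysis activity below 80%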
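Assay system: C. neoformans cells. Amount: yeast cell density of 5 × 10^6 cells/mL. Technique: AK luminescence. Buffer or medium: YPD. Times: static 4 h at 37 °C with compound, 1 h detection. Dosing: single-point compound dose. Read-out: lysis from increased AK signal.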
miR-122 sensor: miR-122 Renilla sensor signal increase in Huh7, primary screen, miR-122 inhibitor project, cell-based, single point, plate reader; AID 602342, 2012; Huh7 miR-122 Renilla luciferase sensor, 48 h; neutral wells = 0, positive control = 100; activation (reporter increase), % at 12.5 µM; 0.3% of 340,000 active;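 active means mean replicate activation score at least 90 and every replicate individually at or above 90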;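 further: higher luciferase means less miR-122 activity so hits act as miR-122 inhibitors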
CFTR F508del cor: F508del CFTR correction, initial screen, CFBE line, single point; CFBE cells, YFP halide quenching; stimulated with forskolin plus potentiator P3; % fluorescence drop versus neutral controls; activity (quench increase), % at 7.58 µM; 0.36% of 350,000 active; AID 720511, 2013;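 active means mean added fluorescence quench of at least 8% versus neutral control, with both replicates also reaching 8%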;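 further: cells transiently co-express mutant CFTR-F508del with the halide-sensitive YFP; corrector assay measuring rescue of mutant channel to the surface after 24 h compound exposure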
Ecoli rRNA inh: reduced GFP signal of wild-type E. coli, primary screen, bacterial rRNA inhibitor project, GFP/RFP fluorescence, OD600, single point; E. coli WT GFP vs humanized-ribosome RFP mutants, 24 h; hits give low values; DMSO median 0, no signal -100; GFP signal change (wild-type ribosome), % (no concentration beside the values); 1.6% of 350,000 active;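 active means significant combined selectivity score with lowered wild-type GFP, culture density cut under 30%, mutant RFP and density less affected; inactive means any of these conditions unmet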
Numbers without * were called inactive; [ ] = dose if it differs, or a comment.

How did COC(COC(N)=O)C1=C(N2CC2)C(=O)C(C)=C(N2CC2)C1=O (stereo unspecified) do in these assays?
GSIS activator: 9; HIV Env fusion: 26; miR-122 sensor: -5; CFTR F508del cor: -1; Ecoli rRNA inh: 25

Results for CCCCC/C(=N/O)c1c(C)[nH]c2ccccc12 ?
GSIS activator: -9; HIV Env fusion: -3; CFTR F508del cor: 1; Ecoli rRNA inh: -21*

How did C/C=C/c1ccc(C2[C@@H]3CN(Cc4cccc(F)c4)C[C@H]2N3)cc1 (stereo partly specified) do in these assays?
GSIS activator: 0; CFTR F508del cor: 3; Ecoli rRNA inh: -57

How did O=C(c1ccc(Cl)cc1)C1CCCN(Cc2cccc3cccnc23)C1 (stereo unspecified) do in these assays?
GSIS activator: 6; HIV Env fusion: -7; Cneo AK release: 2; miR-122 sensor: 4; CFTR F508del cor: 3; Ecoli rRNA inh: -23*

Results for CCC(=NCCc1c[nH]c2ccccc12)c1c(O)n(C)c(=O)n(C)c1=O ?
GSIS activator: -30; HIV Env fusion: 81*; Cneo AK release: 2; miR-122 sensor: -7

Results for CCCN1[C@@H]2c3ccc(-c4ccccc4)c(=O)n3C[C@H]1[C@H](CO)[C@H]2C(=O)OC ?
GSIS activator: 2; Cneo AK release: 0; miR-122 sensor: 7[16.7 µM]; CFTR F508del cor: -3; Ecoli rRNA inh: 2

Results for C[C@H](Cc1ccc(OCC(=O)O)cc1)NC[C@H](O)c1cccc(Cl)c1 ?
GSIS activator: -4; HIV Env fusion: 14; CFTR F508del cor: 0; Ecoli rRNA inh: 13

Results for CCC(=NCCOc1ccc(Cl)cc1)c1c(O)n(C)c(=O)n(C)c1=O ?
GSIS activator: -38; HIV Env fusion: 50*; Cneo AK release: 0; miR-122 sensor: -4

Results for CCC(=NCCc1c[nH]c2ccccc12)c1c(O)n(-c2ccc(C)cc2)c(=O)[nH]c1=O ?
HIV Env fusion: 8

Results for COC1=C(C)C(=O)C2=C(C1=O)C(CO)N1C(C#N)C3CC4C(C1C2N1CCOC41)N3C (stereo unspecified) ?
GSIS activator: 2; HIV Env fusion: 67*; miR-122 sensor: -3; CFTR F508del cor: -6

Results for CC(=O)c1c(C)n(Cc2ccccc2)c2ccc(O)cc12 ?
GSIS activator: -2; HIV Env fusion: 36; Cneo AK release: 3; miR-122 sensor: -18; CFTR F508del cor: -2; Ecoli rRNA inh: -2

What do the screens show for `COc1cccc(N2CCN(Cc3cccc(Cl)c3)CC2)c1`?
GSIS activator: 12; miR-122 sensor: 1; CFTR F508del cor: 1; Ecoli rRNA inh: -24*

How did CCNc1nc(Cl)nc(NC(C)C)n1 do in these assays?
GSIS activator: 71*; HIV Env fusion: -90

How did C=CCN1[C@@H]2CN(S(C)(=O)=O)C[C@H]1C2c1ccccc1 (stereo partly specified) do in these assays?
GSIS activator: 1; Ecoli rRNA inh: -1

What do the screens show for `C=CCSc1nc2c(c(-c3ccsc3)c1C#N)CN(C)CC2`?
GSIS activator: 46*; HIV Env fusion: 5; Cneo AK release: -2; CFTR F508del cor: 1; Ecoli rRNA inh: -1

What do the screens show for `CC=Cc1ccc2n(c1=O)C[C@@H]1[C@@H](CO)[C@H](C(=O)N(C)C)[C@H]2N1C` (mixture of isomers)?
GSIS activator: 11; Cneo AK release: 7; Ecoli rRNA inh: -1

How did N#C/C(=C\c1ccc(O)cc1)C(=O)O (tested in a mixture with another compound) do in these assays?
HIV Env fusion: -3; Cneo AK release: -1; miR-122 sensor: -4; CFTR F508del cor: 11*

What do the screens show for `COC(=O)[C@H]1[C@H](CO)[C@H]2Cn3c(cccc3=O)[C@@H]1N2C(=O)C1CC1`?
GSIS activator: 4; HIV Env fusion: 0[16.7 µM]; Cneo AK release: -4; Ecoli rRNA inh: 0

How did C[C@H]1CN([C@@H](C)CO)C(=O)c2c(c3ccccc3n2C)-c2ccccc2CO[C@@H]1CN(C)C(=O)Oc1ccccc1 do in these assays?
GSIS activator: -34; CFTR F508del cor: 0; Ecoli rRNA inh: 0

Results for CCC(=NCCN1CCCCC1)c1c(O)n(C)c(=O)n(C)c1=O ?
Cneo AK release: -1; miR-122 sensor: -3

How did O=C1NC(=O)C(=Cc2ccc(N3CCOCC3)o2)C(=O)N1 do in these assays?
GSIS activator: -14; HIV Env fusion: 21; CFTR F508del cor: 9.2*; Ecoli rRNA inh: 26

How did Fc1ccc(CN2CC3NC(C2)C3c2ccc(Br)cc2)cc1 (stereo unspecified) do in these assays?
GSIS activator: 10; Ecoli rRNA inh: -4

What do the screens show for `Cc1c(N=Nc2c(O)[nH]c(=S)[nH]c2=O)c(=O)n(-c2ccccc2)n1C`?
GSIS activator: -5; HIV Env fusion: 16; Cneo AK release: 2; miR-122 sensor: -2

What do the screens show for `O=C(Nc1cccc(OC(=O)N2CCOCC2)c1)N1CCOCC1`?
HIV Env fusion: 72*; Cneo AK release: 1; miR-122 sensor: -7

How did Cc1nn(Cc2ccccc2)c(C)c1C(=O)OCC(=O)Nc1cccc(S(N)(=O)=O)c1 do in these assays?
GSIS activator: -4; HIV Env fusion: -4; CFTR F508del cor: 4; Ecoli rRNA inh: -22*

How did CC(Cc1ccc(O)cc1)NCC(O)c1cc(O)cc(O)c1 (stereo unspecified) do in these assays?
GSIS activator: -7; HIV Env fusion: 74*; Cneo AK release: 2; miR-122 sensor: -5; CFTR F508del cor: 0; Ecoli rRNA inh: 16

How did C[C@H]1CCCC(=O)CCC/C=C/c2cc(O)cc(O)c2C(=O)O1 do in these assays?
HIV Env fusion: 13; Cneo AK release: 0; miR-122 sensor: -3; CFTR F508del cor: -3

What do the screens show for `CC[C@H]1CN2CCC1C[C@H]2[C@H](O)c1ccnc2ccc(OC)cc12` (stereo partly specified)?
HIV Env fusion: -17; Cneo AK release: 2; miR-122 sensor: 2; CFTR F508del cor: 9.8*
